Measured values reported in ChEMBL document CHEMBL5126583, “Cytotoxicity of cinchona alkaloid organocatalysts against MES-SA and MES-SA/Dx5 multidrug-resistant uterine sarcoma cell lines” (Bioorg Med Chem, 2022).
Calls of active or inactive are those of the source. The calls are words filed in the database; no cut-off is given here.

Assays:
MES-SA [1] = test: Cytotoxicity against human MES-SA cells assessed as cell growth inhibition incubated for 144 hrs by fluorescence microplate reader assay; assay type: functional, cell-based
Method in brief: (§1)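 MES-SA (mCherry) and doxorubicin-selected Dx5 (eGFP; pretreated with 500 nM doxorubicin to keep P-gp expression) co-cultured, 1250 cells each per well, settled overnight. Serial dilutions added, 144 h incubation. Viability read by fluorescence (mCherry ex 585/em 610 nm; eGFP ex 485/em 510 nm). IC50 by automated curve evaluation; two-sided unpaired t-test.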

MES-SA/Dx5 [2] = test: Cytotoxicity against multidrug resistance human MES-SA/Dx5 cells assessed as cell growth inhibition incubated for 144 hrs by fluorescence microplate reader assay; assay type: functional, cell-based; settings: MES-SA/Dx5, 144 h; method in brief: as §1
[3] = Resistance ratio of IC50 for cytotoxicity against multidrug resistance human MES-SA/Dx5 cells to IC50 for cytotoxicity against human MES-SA cells; assay type: functional
MES-SA [4] = test: Cytotoxicity against human MES-SA cells assessed as cell growth inhibition incubated for 144 hrs in presence of P-gp inhibitor Tariquidar by fluorescence microplate reader assay; assay type: functional, cell-based
Method in brief: (§2)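 Co-culture of fluorescent MES-SA (mCherry) and Dx5 (eGFP, doxorubicin 500 nM pretreated) exposed to serial dilutions plus 0.4 µM tariquidar for 144 h. Per-line fluorescence read-out gave IC50. Resistance ratio = IC50 Dx5 / IC50 MES-SA; significance by two-sided unpaired t-test.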

MES-SA/Dx5 [5] = test: Cytotoxicity against multidrug resistance human MES-SA/Dx5 cells assessed as cell growth inhibition incubated for 144 hrs in presence of P-gp inhibitor Tariquidar by fluorescence microplate reader assay; assay type: functional, cell-based; settings: MES-SA/Dx5, 144 h; method in brief: as §2
[6] = Resistance ratio of IC50 for cytotoxicity against multidrug resistance human MES-SA/Dx5 cells in presence of P-gp inhibitor Tariquidar to IC50 for cytotoxicity against human MES-SA cells in presence of P-gp inhibitor Tariquidar; assay type: functional; method in brief: as §2
MES-SA/Dx5 [7] = test: Inhibition of P-gp in multidrug resistance human MES-SA/Dx5 cells assessed as inhibition of calcein-AM efflux at 20 uM incubated for 15 mins by calcein-AM staining based flow cytometry analysis
MES-SA/Dx5 [8] = test: Cytotoxicity against multidrug resistance human MES-SA/Dx5 cells assessed as reduction on calcein accumulation by measuring cell distribution at 20 uM incubated for 15 mins by calcein-AM staining based flow cytometry analysis; assay type: functional; design: scale not given: the % may be the effect or the level left; settings: 0.25 h
Method in brief: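 Non-fluorescent Dx5 cells, 250 000 per tube, washed in serum-free DMEM, preincubated 5 min at 37 °C with compound at 20 µM. Calcein-AM then added (250 nM final) for 10 min more. Stopped with ice-cold PBS and kept on ice. Calcein fluorescence measured by flow cytometry, TO-PRO-3 live/dead gating. Controls: 20 µM verapamil, medium only.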

MES-SA/Dx5 [9] = test: Cytotoxicity against multidrug resistance human MES-SA/Dx5 cells assessed as inhibition of calcein-AM efflux at 20 uM incubated for 15 mins in presence of metal chelator EDTA by calcein-AM staining based flow cytometry analysis; assay type: functional, cell-based
Method in brief: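 Calcein accumulation in non-fluorescent Dx5 cells, 250 000 per tube, with every step from preincubation to measurement in PBS containing 1 µM EDTA. Cells preincubated 5 min with 20 µM compound, then 250 nM calcein-AM for 10 min at 37 °C. Read by flow cytometry with TO-PRO-3 live/dead stain. Controls: verapamil 20 µM, no inhibitor.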

Row | SMILES | IC50 (MES-SA [1]) [µM] | IC50 (MES-SA/Dx5 [2]) [µM] | Ratio IC50 [3] | IC50 (MES-SA [4]) [µM] | IC50 (MES-SA/Dx5 [5]) [µM] | Ratio IC50 [6] | Activity (MES-SA/Dx5 [7]) | Activity (MES-SA/Dx5 [8]) [%] | Activity (MES-SA/Dx5 [9])
1 | C#C[C@H]1CN2CC[C@H]1C[C@H]2[C@H](O)c1ccnc2ccc(OC)cc12 | 111 | 85 | 0.8 | 117 | 79 | 0.7 |  |  | 
2 | C=C[C@H]1CN2CC[C@H]1C[C@H]2[C@H](O)c1ccnc2ccc(OC)cc12 [QUININE] | 93 | 67 | 0.7 | 91 | 43 | 0.5 | Active |  | 
3 | C=C[C@H]1CN2CC[C@H]1C[C@H]2[C@@H](N)c1ccnc2ccc(OC)cc12 | 81 | 197 | 2.4 | 115 | 121 | 1 | Active |  | 
4 | C#C[C@H]1CN2CC[C@H]1C[C@H]2[C@@H](N)c1ccnc2ccc(OC)cc12 | 29 | 161 | 5.6 | 30 | 146 | 4.9 |  |  | 
5 | CC[C@H]1CN2CC[C@H]1C[C@H]2[C@@H](Nc1c(NCc2ccccc2)c(=O)c1=O)c1ccnc2ccc(OC)cc12 | 3.1 | 21 | 6.6 | 3.9 | 3.4 | 0.9 |  | 53.1 | Active
6 | C=C[C@H]1CN2CC[C@H]1C[C@H]2[C@@H](Nc1c(Nc2cc(C(F)(F)F)cc(C(F)(F)F)c2)c(=O)c1=O)c1ccnc2ccc(OC)cc12 | 4.2 | 12 | 3 | 4.9 | 2.7 | 0.5 | Active |  | 
7 | C#C[C@H]1CN2CC[C@H]1C[C@H]2[C@@H](Nc1c(Nc2cc(C(F)(F)F)cc(C(F)(F)F)c2)c(=O)c1=O)c1ccnc2ccc(OC)cc12 | 3.9 | 14 | 3.7 | 5.5 | 2.3 | 0.4 |  |  | 
8 | CC[C@H]1CN2CC[C@H]1C[C@H]2[C@@H](NC(=S)Nc1cc(C(F)(F)F)cc(C(F)(F)F)c1)c1ccnc2ccc(OC)cc12 | 1.3 | 1.5 | 1.2 | 1 | 0.9 | 0.8 |  |  | 
9 | COc1cccc2c1C(=O)c1c(O)c3c(c(O)c1C2=O)C[C@@](O)(C(=O)CO)C[C@@H]3O[C@H]1C[C@H](N)[C@H](O)[C@H](C)O1 [DOXORUBICIN] |  |  | 62.5 |  |  | 0.8 |  |  | 
10 | Oc1c(CN2CCCCC2)ccc2cccnc12 |  |  | 0.1 |  |  |  |  |  | 
11 | CC[C@H]1CN2CC[C@H]1C[C@H]2[C@@H](N)c1ccnc2ccc(OC)cc12 | 80 | 105 | 1.3 | 82 | 48 | 0.6 |  |  | 
12 | CC[C@H]1CN2CC[C@H]1C[C@H]2[C@@H](Nc1c(NCc2ccccc2)c(=S)c1=S)c1ccnc2ccc(OC)cc12 | 57 | 65 | 1.1 | 56 | 50 | 0.9 | Active |  | 
13 | C#C[C@H]1CN2CC[C@H]1C[C@H]2[C@@H](NC(=S)Nc1cc(C(F)(F)F)cc(C(F)(F)F)c1)c1ccnc2ccc(OC)cc12 | 4.2 | 3.9 | 0.9 |  |  |  |  |  | 
14 | CC[C@H]1CN2CC[C@H]1C[C@H]2[C@H](O)c1ccnc2ccc(OC)cc12 [HYDROQUININE] | 48 | 47 | 1 |  |  |  |  |  | 
15 | CC[C@H]1CN2CC[C@H]1C[C@H]2[C@@H](Nc1c(Nc2cc(C(F)(F)F)cc(C(F)(F)F)c2)c(=O)c1=O)c1ccnc2ccc(OC)cc12 | 3.6 | 11 | 2.9 | 4.4 | 2.3 | 0.5 |  |  | 
16 | C=C[C@H]1CN2CC[C@H]1C[C@H]2[C@@H](NC(=S)Nc1cc(C(F)(F)F)cc(C(F)(F)F)c1)c1ccnc2ccc(OC)cc12 | 2.3 | 2.8 | 1.2 |  |  |  | Active |  | 
